High-throughput results: PubChem BioAssay, Broad Institute
PvdQ acylase: blocks Pseudomonas aeruginosa PvdQ acylase activity; purified PvdQ acylase, fluorescence plate reader; inhibition, % at 10 µM; 340,000 tested, 0.063% active; AID 488965; in the data active = inhibition above about 30%, passing the limit was not always enough; inconclusive = no clear call, values can overlap the other calls;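 also: 0% = vehicle neutral wells and 100% = reference inhibitor wells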
FN deposition inh: fibronectin deposition inhibition | AH1F fibroblasts, Alexa488-fibronectin deposition fluorescence, overnight | AID 743247 | 350,000 tested, 0.086% active | inhibition, % at 12.6 µM;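 active = mean inhibition across replicates of 30% or more, regardless of how many single replicates reach that level; inconclusive = mean under 30% yet at least half of replicates reach 30%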;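 also: positive control wells lacked labelled fibronectin entirely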
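Material: AH1F fibroblast monolayer depositing Alexa488-labelled fibronectin into matrix | Input: 10000 AH1F cells/well | Medium: DMEM plus 2% serum, read in PBS | Reagent: Alexa488-fibronectin, 24 nM final in well | Compound dosing: One dose per compound, pinned | Schedule: 1 h adhesion, overnight exposure | Measured by: Fluorescence at 485 nm excitation, 525 nm emission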
PDI inh: inhibitors of human protein disulfide isomerase; P07237; inhibition, % at 10 µM; 350,000 tested, 0.052% active; AID 588391; PDI insulin aggregation turbidity, A650, 90 min;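 active = mean inhibition across replicates of 30% or more, whatever share of single replicates reach that level; inconclusive = mean inhibition below 30% while every single replicate reaches 30%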
Target sequence (P07237 whole entry, looked up): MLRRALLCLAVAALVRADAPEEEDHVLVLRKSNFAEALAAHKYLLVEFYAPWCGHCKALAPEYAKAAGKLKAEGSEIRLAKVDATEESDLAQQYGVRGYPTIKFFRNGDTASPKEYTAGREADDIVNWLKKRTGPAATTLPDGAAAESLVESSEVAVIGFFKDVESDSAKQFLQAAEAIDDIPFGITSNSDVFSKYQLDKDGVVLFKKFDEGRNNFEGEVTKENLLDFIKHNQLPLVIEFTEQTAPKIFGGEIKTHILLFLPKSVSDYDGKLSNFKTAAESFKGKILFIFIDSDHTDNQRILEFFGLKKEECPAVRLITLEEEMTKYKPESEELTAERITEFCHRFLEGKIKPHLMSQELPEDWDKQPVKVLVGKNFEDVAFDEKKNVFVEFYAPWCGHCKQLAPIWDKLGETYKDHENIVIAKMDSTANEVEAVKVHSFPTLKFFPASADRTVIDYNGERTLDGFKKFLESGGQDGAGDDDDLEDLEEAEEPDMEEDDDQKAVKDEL
HIV Env fusion: HIV envelope-mediated fusion inhibition; AID 651610; 360,000 tested, 1.1% active; inhibition, % at 12.3 µM; HeLa-JRFL Env/CEM21 cell fusion, luciferase;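 active = mean replicate inhibition score of at least 50 and every replicate individually at or above 50; inconclusive = only one of the two criteria met; inactive = mean below 50 and not all replicates reaching 50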;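 also: 0% = plate neutral controls and 100% = maraviroc near 300 nM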
rRNA inh HTS: selective bacterial rRNA inhibition in E. coli; E. coli WT GFP vs humanized-ribosome RFP mutants, fluorescence, 24 h; active compounds read low; DMSO median 0, no signal -100; GFP signal change (wild-type ribosome), % (test concentration not listed); 350,000 tested, 1.6% active;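 active = significant combined selectivity score with lowered wild-type GFP, culture density cut under 30%, mutant RFP and density less affected; inactive = any of these conditions unmet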
ERp5 block: inhibitors of human ERp5. ERp5 insulin aggregation, absorbance 650 nm, 90 min. inhibition, % at 9.99 µM. 350,000 tested, 0.05% active. AID 651711;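 active = mean replicate inhibition above about 25%, with every replicate also reaching it, limit read from the data, passing the limit was not always enough; inconclusive = only one of those two criteria met; inactive = neither criterion met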
Starred values were filed as active, the others as inactive; ? = inconclusive; · = no result given; ! = not active in a repeat; [ ] = dose if it differs, or a comment. The list is not random: actives were taken first. Their share in the collection is about 2.2%.

SMILES	PvdQ acylase	FN deposition inh	PDI inh	HIV Env fusion	rRNA inh HTS	ERp5 block
Cc1cccc(N2CC(C(=O)Nc3ccc(S(=O)(=O)N4CCOCC4)cc3)CC2=O)c1C (configuration not stated)	5	11	7	4	1	-3
O=c1cc(C(F)(F)F)[nH]c2ccc(C(F)(F)F)cc12	-7	-5	4	3	-50*	-3
CN(C)S(=O)(=O)c1cccc(N=C2NN=C(c3ccccc3)CS2)c1	·	-16	·	16	4	11
COc1ccc(CN2C(=O)NC3(CCOc4ccccc43)C2=O)cc1F (configuration not stated)	-4	1	4	-11	·	-1
CC(C)c1ccc2c(c1)[C@H]1OCC[C@H]1[C@@H](c1cccs1)N2	-15	8	-2	59*	·	·
Cc1cc(C)nc(N(C#N)Cc2ccccc2)n1	38*	3	-1	-313	·	·
COc1ccc(O)c(/C=N/NC(=S)Nc2cccnc2)c1	-7	·	6	-17	-28*	3
Cc1noc(C)c1NC(=O)N(C)C[C@@H]1OCCCC[C@H](C)Oc2ccc(NC(=O)Nc3ccc4c(c3)OCO4)cc2C(=O)N([C@@H](C)CO)C[C@H]1C	·	·	·	-16[16.7 µM]	1	-2
CCOC(=O)CSc1nc2ccsc2c(=O)n1C1CCN(C(=O)OCC)CC1	17	·	2	·	14	-4
CC(C)(C)c1cccc(C2(O)C(=O)c3ccccc3C2=O)c1O	-15	-1	1	4	-38*	3
COc1ccc(CN([C@H](C)CO)S(=O)(=O)N(Cc2ccccc2)[C@H](CO)C(C)C)cc1	-12	-6	7	32	-16	-7
COc1ccc2c3c([nH]c2c1)[C@H](CO)N(C(=O)Cc1ccccc1)CC31CN(C)C1	·	·	·	·	3	-6
CCCCCn1ccc(=O)c2c(C(F)(F)F)nccc21	-6	-3	1	51*	·	·
Cc1noc(C)c1S(=O)(=O)Nc1ccccc1Oc1ccccc1	-19	11	-4	3	-22*	2
O=C(Nc1cccc(C(=O)NC2CCCCC2)c1)c1ccccc1	-6	0	-6	2	2	8
CC(C)NC(=O)N(C)C[C@H]1Oc2ccccc2C(=O)N(C)C[C@H]1C	·	-5	·	·	1	·
COC(=O)c1ccc(NC(=O)c2cccc(N3C(=O)C4C5C=CC(C6CC56)C4C3=O)c2)cc1 (configuration not stated)	-11	2	0	64*	-1	-6
CC(OC(=O)c1ccc2c(c1)NC(=O)CS2)C(=O)c1ccc(F)cc1 (configuration not stated)	-15	2	-1	59*	-18	2
Cc1ccc(S(=O)(=O)N2CCN(S(=O)(=O)c3ccc(C)cc3)C2c2ccccc2)cc1	0	14	7	105*	·	·
CC12CCC(C(=O)N3CCC(Cc4ccccc4)CC3)(C(=O)C1=O)C2(C)C (configuration not stated)	-5	·	-9	18	-23*	6
Cc1[nH]n(-c2ccccc2)c(=O)c1/C=N/NC(=O)c1cccc([N+](=O)[O-])c1	-10	·	-4	·	·	·
O=C(Nc1ccc(S(=O)(=O)N2CCCC2)cc1)c1ccc([N+](=O)[O-])o1	-2	·	-2	·	0	-2
Nc1ccccc1N1C(=O)c2cccc3cccc(c23)C1=O	·	-5	-2	-161	-1	-7
O=C(NCc1ccccn1)[C@@H]1[C@@H](CO)[C@@H]2Cn3c(cccc3=O)[C@H]1N2CC1CCCC1	·	·	·	·	-1	11
O=C(CCl)Nc1ccccc1Sc1ccc(Cl)cc1	-8	-4	50*	-30	·	·
SMILES	PvdQ acylase	FN deposition inh	PDI inh	HIV Env fusion	rRNA inh HTS	ERp5 block
COc1ccc(S(=O)(=O)Nc2ccc3c(c2)C(=O)N([C@H](C)CO)C[C@@H](C)[C@H](CN(C)C(=O)Cc2ccccc2)OCCCC[C@H](C)O3)cc1	·	·	·	-33[16.7 µM]	0	0
Cc1noc(C)c1NC(=O)N(C)C[C@H]1Oc2c(NS(=O)(=O)c3ccc(Cl)cc3)cccc2C(=O)N([C@@H](C)CO)C[C@@H]1C	·	-2	·	3[16.7 µM]	2	25*
C=CCn1c(C)cc(C(=O)CN2C(=O)c3ccccc3S2(=O)=O)c1C	6	·	-7	·	·	·
COc1ccc(N2CCN(CC(=O)Nc3ccccc3C(=O)NCc3ccccc3)CC2)cc1	7	1	-6	·	-29*	3
C[C@H]1CCCCO[C@H](CN(C)C(=O)Nc2ccc(C(F)(F)F)cc2)[C@@H](C)CN([C@@H](C)CO)C(=O)c2cc(NC(=O)c3ccncc3)ccc2O1	·	2	·	56*[16.7 µM]	-1	-2
CCC(=O)N1CC2(C1)[C@@H](c1ccc(-c3cccc(OC)c3)cc1)[C@@H](CO)N2C(C)=O	·	·	·	·	3	3
O=C(NCc1ccco1)c1ccc(Cn2c(=O)c3sccc3n(Cc3cccc(F)c3)c2=O)cc1	-11	5	0	90*	-9	5
Cc1ccccc1OCC(=O)Nc1ccccc1-c1ccccc1NC(=O)COc1ccccc1C	-2	-7	-13	64*	·	·
CCCC(=O)N(CCN(Cc1ccccc1)C(=O)CCC)Cc1ccccc1	-9	·	12	·	·	·
CC(=O)C12OC1CC1C3CCC4=CC(=O)CCC4(C)C3CCC12C (configuration not stated)	-5	-14	2	-97	-23*	2
Cc1ccc(S(=O)(=O)N2[C@@H](c3ccc(F)cc3)C(C(=O)O)=CC[C@H]2c2ccc3c(c2)OCO3)cc1	-9	8	-1	1	-18	4
COc1cc(OC)cc(-c2nnc(SCc3c(F)cccc3Cl)o2)c1	-8	·	2	·	-28*	9
O=C(Cc1ccc(Cl)cc1)Nc1cc(S(=O)(=O)N2CCOCC2)ccc1N1CCCC1	-8	13	-10	1	-26*	0
COc1cc(OC)cc(-c2cc3nc(C)c(CCC(=O)O)c(C)n3n2)c1	11	0	5	73*	-9	-1
O=C(C[C@H]1CC[C@H]2[C@@H](COC[C@H](O)CN2Cc2ccc(Oc3ccccc3)cc2)O1)N1CCc2ccccc2C1	·	-2	·	6[16.7 µM]	-12	·
O=C(CN1c2ccccc2Sc2ccccc21)NNC(=S)Nc1ccc(Cl)cc1Cl	-21	·	2	·	·	·
